Test results published in ChEMBL document CHEMBL1138835, “Inhibitors of multiple mutants of Plasmodium falciparum dihydrofolate reductase and their antimalarial activities” (J Med Chem, 2004).
pIC50, pKi: −log10 of the molar value.

Tests used:
KB [1] = assay: Relative antiplasmodial activity to cytotoxicity in Plasmodium falciparum Csl-2 infected KB cells; format: functional
[2] = target: Bifunctional dihydrofolate reductase-thymidylate synthase (Plasmodium falciparum K1, UniProt P13922, C59R/N51I/S108N); assay: Binding affinity towards mutant dihydrofolate reductase (N51I+C59R+S108N DHFR) of Plasmodium falciparum
Sequence of Bifunctional dihydrofolate reductase-thymidylate synthase (Plasmodium falciparum K1, UniProt P13922, C59R/N51I/S108N) (P13922 whole entry, looked up, stated change not applied): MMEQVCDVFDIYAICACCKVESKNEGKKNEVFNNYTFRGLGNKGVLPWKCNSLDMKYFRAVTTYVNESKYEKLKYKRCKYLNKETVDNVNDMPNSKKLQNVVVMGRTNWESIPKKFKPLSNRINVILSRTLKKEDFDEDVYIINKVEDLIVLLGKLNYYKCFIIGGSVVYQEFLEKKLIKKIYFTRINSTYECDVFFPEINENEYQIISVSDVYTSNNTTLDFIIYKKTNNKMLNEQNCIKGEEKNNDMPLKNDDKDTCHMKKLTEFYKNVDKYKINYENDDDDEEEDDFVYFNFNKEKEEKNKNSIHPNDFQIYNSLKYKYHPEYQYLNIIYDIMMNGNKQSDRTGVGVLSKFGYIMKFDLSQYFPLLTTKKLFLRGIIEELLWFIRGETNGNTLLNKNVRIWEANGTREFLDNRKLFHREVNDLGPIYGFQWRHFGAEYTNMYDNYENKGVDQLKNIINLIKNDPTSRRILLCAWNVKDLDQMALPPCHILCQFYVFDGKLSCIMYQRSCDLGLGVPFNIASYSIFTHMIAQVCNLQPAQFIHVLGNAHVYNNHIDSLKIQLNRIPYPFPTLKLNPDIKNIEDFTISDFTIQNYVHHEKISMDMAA

[3] = target: Bifunctional dihydrofolate reductase-thymidylate synthase (Plasmodium falciparum K1) (UniProt P13922); assay: Ratio of binding affinity for mutant (N51I+C59R+S108N) to that of wild type dihydrofolate reductase
Sequence of Bifunctional dihydrofolate reductase-thymidylate synthase (Plasmodium falciparum K1) (P13922 whole entry, looked up): as the sequence (P13922 whole entry, looked up, stated change not applied) above
Outline: (§1)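 Each ratio is Ki for the mutant PfDHFR divided by Ki for wild-type PfDHFR. The recombinant enzymes were expressed in E. coli BL21(DE3)pLysS and purified on methotrexate-Sepharose. Ki was derived assuming inhibitors compete with substrate binding.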

Vero [4] = assay: Relative antiplasmodial activity to cytotoxicity in Plasmodium falciparum V1/S infected Vero cells; format: functional
Vero [5] = assay: In vitro cytotoxicity against Plasmodium falciparum infected vero cell line.; format: functional, cell-based; conditions: Chlorocebus sabaeus
Outline: (§2)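 Cytotoxicity (IC50, μM) run against three mammalian lines: Vero (African green monkey kidney fibroblasts), KB (human epidermoid carcinoma) and BC (human breast cancer). Testing followed the Skehan et al. protocol.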

KB [6] = assay: Relative antiplasmodial activity to cytotoxicity in Plasmodium falciparum V1/S infected KB cells; format: functional
Vero [7] = assay: Relative antiplasmodial activity to cytotoxicity in Plasmodium falciparum Csl-2 infected Vero cells; format: functional
[8] = test system: Bifunctional dihydrofolate reductase-thymidylate synthase (Plasmodium falciparum K1), P13922 [UNDEFINED MUTATION]; assay: Ratio of binding affinity for mutant (C59R+S108N+I164L) to that of wild type dihydrofolate reductase; outline: as §1
Sequence of Bifunctional dihydrofolate reductase-thymidylate synthase (Plasmodium falciparum K1), P13922 [UNDEFINED MUTATION] (P13922 whole entry, looked up, stated change not applied): as above

Vero [9] = assay: Relative antiplasmodial activity to cytotoxicity in Plasmodium falciparum TM4/8.2 infected Vero cells; format: functional
[10] = target: Bifunctional dihydrofolate reductase-thymidylate synthase (Plasmodium falciparum K1, UniProt P13922, C59R/I164L/N51I/S108N); assay: Binding affinity towards mutant dihydrofolate reductase (N51I+C59R+S108N+I164L DHFR) of Plasmodium falciparum
Sequence of Bifunctional dihydrofolate reductase-thymidylate synthase (Plasmodium falciparum K1, UniProt P13922, C59R/I164L/N51I/S108N) (P13922 whole entry, looked up, stated change not applied): as above

[11] = target: Bifunctional dihydrofolate reductase-thymidylate synthase (Plasmodium falciparum K1, UniProt P13922); assay: Binding affinity towards wild-type dihydrofolate reductase of Plasmodium falciparum.
Sequence of Bifunctional dihydrofolate reductase-thymidylate synthase (Plasmodium falciparum K1, UniProt P13922) (P13922 whole entry): as the sequence (P13922 whole entry, looked up, stated change not applied) above

[12] = target: Bifunctional dihydrofolate reductase-thymidylate synthase (Plasmodium falciparum K1, UniProt P13922, C59R/I164L/S108N); assay: Binding affinity towards mutant dihydrofolate reductase (C59R+S108N+I164L DHFR) of Plasmodium falciparum
Sequence of Bifunctional dihydrofolate reductase-thymidylate synthase (Plasmodium falciparum K1, UniProt P13922, C59R/I164L/S108N) (P13922 whole entry, looked up, stated change not applied): as above

[13] = test system: Bifunctional dihydrofolate reductase-thymidylate synthase (Plasmodium falciparum K1), P13922 [UNDEFINED MUTATION]; assay: Ratio of binding affinity for mutant (N51I+C59R+S108N+I164L) to that of wild type dihydrofolate reductase; outline: as §1
KB [14] = assay: Relative antiplasmodial activity to cytotoxicity in Plasmodium falciparum TM4/8.2 infected KB cells; format: functional
BC [15] = assay: In vitro cytotoxicity against BC cell line.; conditions: Homo sapiens
KB [16] = assay: In vitro cytotoxicity against Plasmodium falciparum infected KB cell line; format: functional, cell-based; conditions: Homo sapiens; outline: as §2
BC [17] = assay: Relative antiplasmodial activity to cytotoxicity in Plasmodium falciparum TM4/8.2 infected BC cells; format: functional
BC [18] = assay: Relative antiplasmodial activity to cytotoxicity in Plasmodium falciparum Csl-2 infected BC cells; format: functional
[19] = target: Bifunctional dihydrofolate reductase-thymidylate synthase (Plasmodium falciparum K1, UniProt P13922, A16V/S108T); assay: Binding affinity towards mutant dihydrofolate reductase (A16V+S108T DHFR) of Plasmodium falciparum.
Sequence of Bifunctional dihydrofolate reductase-thymidylate synthase (Plasmodium falciparum K1, UniProt P13922, A16V/S108T) (P13922 whole entry, looked up, stated change not applied): as above

[20] = test system: Bifunctional dihydrofolate reductase-thymidylate synthase (Plasmodium falciparum K1), P13922 [UNDEFINED MUTATION]; assay: Ratio of binding affinity for mutant (A16V+S108T) to that of wild type dihydrofolate reductase; outline: as §1

SMILES | Safety ratio (KB [1]) | pKi [2] | Ratio [3] | Safety ratio (Vero [4]) | pIC50 (Vero [5]) | Safety ratio (KB [6]) | Safety ratio (Vero [7]) | Ratio [8] | Safety ratio (Vero [9]) | pKi [10] | pKi [11] | pKi [12] | Ratio [13] | Safety ratio (KB [14]) | pIC50 (BC [15]) | pIC50 (KB [16]) | Safety ratio (BC [17]) | Safety ratio (BC [18]) | pKi [19] | Ratio [20]
Nc1nc(N)c(-c2cccc(Cl)c2)c(CCCc2ccccc2)n1 | 0.4 | 8.70 | 1.7 | 0.4 | 5.68 | 0.3 | 0.6 | 1.8 | 3.1 | 8.70 | 8.92 | 8.66 | 1.7 | 2.4 | 5.80 | 5.80 | 2.4 | 0.4 | – | –
NC1=NC(c2ccccc2)N(c2cccc(Cl)c2)C(N)=N1 (stereo unspecified) | 348 | 6.95 | 9.5 | 312 | 3.60 | 109 | 1000 | 18.5 | 446 | 6.01 | 7.93 | 6.66 | 84.1 | 155 | 3.77 | 4.06 | 300 | 672 | 7.98 | 0.9
CC1(C)N=C(N)N=C(N)N1c1ccc(Cl)cc1 [CYCLOGUANIL] | 1.1 | 7.50 | 20.9 | – | < 4.30 | <0.4 | > 1.3 | 190 | >1250 | 6.38 | 8.82 | 6.55 | 280 | 1025 | < 4.30 | 4.39 | >1250 | >1.3 | – | 876
